Reference: ChEMBL document CHEMBL3804807, “Purine analogs as phosphatidylinositol 4-kinase IIIβ inhibitors” (Bioorg Med Chem Lett, 2016)

Legend:
[1] = test system: Coxsackievirus B3; assay: Antiviral activity against Human coxsackievirus B3; assay type: functional, organism-based; conditions: Enterovirus B
[2] = test system: Human rhinovirus sp.; assay: Antiviral activity against Human rhinovirus; assay type: functional, organism-based
[3] = species: Homo sapiens; assay: Inhibition of PI4K3 alpha (unknown origin) at 10 uM by ADP-Glo assay relative to control
Outline: (§1)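 PI4K IIIα and PI4K IIIβ activity read by ADP-Glo assay. Each compound was tested at a single concentration of 10 μM, and residual enzyme activity was expressed relative to control.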

[4] = species: Homo sapiens; assay: Inhibition of PI4K3 beta (unknown origin) assessed as residual activity at 10 uM by ADP-Glo assay relative to control; outline: as §1
[5] = Cytotoxicity against human HeLa cells; assay type: cell-based
[6] = test system: Hepatitis C virus; assay: Antiviral activity against Hepatitis C virus subtype 1b; assay type: functional, organism-based, Hepacivirus hominis; conditions: genotype 1b
[7] = Inhibition of PI4K3 beta (unknown origin) by ADP-Glo assay; design: species or system Homo sapiens

SMILES	EC50 [1]	EC50 [2]	inhibition [3]	Activity [4]	CC50 [5]	EC50 [6]	IC50 [7]
COc1ccc(-n2c(C3CCCCC3)nc3c(NCCN4CCOCC4)nc(C)nc32)cc1OC	> 50 µM	> 50 µM	< 50%	79%	> 50 µM	> 44 µM	–
COc1nc(NCCN2CCOCC2)c2nc(C)n(-c3ccc(OC)c(OC)c3)c2n1	> 50 µM	16 µM	< 50%	15%	> 50 µM	6 µM	2.99 µM
C#Cc1nc(NCCN2CCOCC2)c2nc(C)n(-c3ccc(OC)c(OC)c3)c2n1	> 50 µM	26 µM	< 50%	18%	> 50 µM	13 µM	1.91 µM
COc1ccc(-n2c(C)nc3c(NCCN4CCOCC4)nc(-c4cccc(Cl)c4)nc32)cc1OC	> 50 µM	9 µM	< 50%	67%	> 50 µM	5 µM	–
COc1ccc(-n2c(C)nc3c(NCCN4CCOCC4)nc(I)nc32)cc1OC	9 µM	16 µM	< 50%	33%	> 50 µM	10 µM	–
COc1ccc(-n2c(CO)nc3c(NCCN4CCOCC4)nc(C)nc32)cc1OC	> 50 µM	–	< 50%	62%	> 50 µM	> 44 µM	–
COc1ccc(-n2c(C)nc3c(NCCN4CCOCC4)ncnc32)cc1OC	5 µM	28 µM	< 50%	13%	> 50 µM	19 µM	1.61 µM
COc1ccc(-n2c(C)nc3c(NCCN4CCOCC4)nc(C#Cc4ccccc4)nc32)cc1OC	5 µM	8 µM	< 50%	58%	48 µM	6 µM	–
COc1ccc(-n2c(C)nc3c(NCCN4CCOCC4)nc(C)nc32)cc1OC	8 µM	40 µM	< 50%	14%	> 50 µM	> 44 µM	0.91 µM
COc1ccc(-n2c(C#Cc3ccccc3)nc3c(NCCN4CCOCC4)nc(C)nc32)cc1OC	> 50 µM	> 50 µM	< 50%	96%	> 50 µM	30 µM	–
COc1ccc(-n2c(C)nc3c(NCCN4CCOCC4)nc(-c4cccc(C(=O)N(C)C)c4)nc32)cc1OC	1.1 µM	3.3 µM	< 50%	16%	> 50 µM	3.8 µM	1.09 µM
COc1ccc(-n2c(I)nc3c(NCCN4CCOCC4)nc(C)nc32)cc1OC	40 µM	> 50 µM	< 50%	38%	> 50 µM	20 µM	–
COc1ccc(-n2nnc3c(NCCN4CCOCC4)nc(C)nc32)cc1OC	26 µM	–	< 50%	31%	> 50 µM	33 µM	–
COc1ccc(-n2c(-c3ccsc3)nc3c(NCCN4CCOCC4)nc(C)nc32)cc1OC	> 50 µM	> 50 µM	< 50%	94%	> 50 µM	> 44 µM	–
COc1ccc(-n2c(C)nc3c(NCCN4CCOCC4)nc(-c4ccc(F)cc4)nc32)cc1OC	27 µM	3.4 µM	< 50%	66%	> 50 µM	4.4 µM	–
COc1ccc(-n2c(-c3ccc(O)cc3)nc3c(NCCN4CCOCC4)nc(C)nc32)cc1OC	> 50 µM	> 50 µM	< 50%	125%	> 50 µM	> 44 µM	–

SMILES	EC50 [1]	EC50 [2]	inhibition [3]	Activity [4]	CC50 [5]	EC50 [6]	IC50 [7]
COc1ccc(-n2c(OC)nc3c(NCCN4CCOCC4)nc(C)nc32)cc1OC	> 50 µM	> 50 µM	< 50%	86%	> 50 µM	> 44 µM	–
COc1ccc(-n2c(-c3ccc(C#N)cc3)nc3c(NCCN4CCOCC4)nc(C)nc32)cc1OC	> 50 µM	> 50 µM	< 50%	97%	> 50 µM	> 44 µM	–
COc1ccc(-n2nnc3c(NCCN4CCOCC4)ncnc32)cc1OC	> 50 µM	–	< 50%	41%	> 50 µM	32 µM	–
COc1ccc(-n2c(-c3ccc(C=O)cc3)nc3c(NCCN4CCOCC4)nc(C)nc32)cc1OC	> 50 µM	> 50 µM	< 50%	138%	> 50 µM	> 44 µM	–
COc1ccc(-n2cnc3c(NCCN4CCOCC4)nc(C)nc32)cc1OC	34 µM	–	< 50%	26%	> 50 µM	11.5 µM	–
COc1ccc(Cn2c(C)nc3c(NCCN4CCOCC4)nc(C)nc32)cc1OC	> 50 µM	> 50 µM	< 50%	126%	> 50 µM	43 µM	–
COc1ccc(-n2c(C(C)C)nc3c(NCCN4CCOCC4)nc(C)nc32)cc1OC	> 50 µM	–	< 50%	65%	> 50 µM	> 44 µM	–
COc1ccc(-n2c(C(F)(F)F)nc3c(NCCN4CCOCC4)nc(C)nc32)cc1OC	> 50 µM	> 50 µM	< 50%	99%	> 50 µM	> 44 µM	–
COc1ccc(-n2ccc3c(NCCN4CCOCC4)ncnc32)cc1OC	> 50 µM	–	< 50%	74%	> 50 µM	22 µM	–
COc1ccc(-n2c(-c3ccc(CO)cc3)nc3c(NCCN4CCOCC4)nc(C)nc32)cc1OC	> 50 µM	> 50 µM	< 50%	103%	> 50 µM	> 44 µM	–
COc1ccc(-n2c(C3CC=CCC3)nc3c(NCCN4CCOCC4)nc(C)nc32)cc1OC (centres undefined)	> 50 µM	> 50 µM	< 50%	75%	> 50 µM	> 44 µM	–
COc1ccc(-n2c(-c3ccc(OCc4ccccc4)cc3)nc3c(NCCN4CCOCC4)nc(C)nc32)cc1OC	–	9.6 µM	< 50%	112%	26 µM	> 44 µM	–
COc1ccc(-n2c(C)nc3c(NCCN4CCOCC4)nc(-c4cccnc4)nc32)cc1OC	14 µM	3.3 µM	< 50%	36%	> 50 µM	15 µM	–
COc1ccc(-n2c(-c3ccc(F)cc3)nc3c(NCCN4CCOCC4)nc(C)nc32)cc1OC	> 50 µM	> 50 µM	< 50%	78%	> 50 µM	> 44 µM	–
COc1ccc(-n2c(C)nc3c(NCCN4CCOCC4)nc(-c4ccsc4)nc32)cc1OC	–	> 50 µM	< 50%	46%	> 50 µM	23 µM	–
COc1ccc(-n2c(C)nc3c(NCCN4CCOCC4)nc(-c4ccc(C#N)cc4)nc32)cc1OC	9.9 µM	3 µM	< 50%	97%	> 50 µM	3.9 µM	–
